What was measured:
Trypanosoma brucei [1] = assay: Antitrypanosomal activity against Trypanosoma brucei 427 bloodstream forms after 72 hrs by CellTiter-Blue fluorescence assay; format: functional; conditions: Trypanosoma brucei, 427, 72 h
In short: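 Bloodstream-form cultures were run as triplicate dose-response series to derive 50% effective concentrations. Compounds were taken to this stage only if they gave more than 50% growth inhibition in the single-concentration screen. DMSO vehicle served as the negative control, and EbS was included as a positive control in each assay.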

[2] = Inhibition of recombinant Trypanosoma brucei His6-tagged HK1 expressed in Escherichia coli M15(pREP) harboring pQE30 using glucose as substrate by spectrophotometric based glucose 6-phosphate dehydrogenase enzyme coupled assay
Trypanosoma brucei [3] = assay: Antitrypanosomal activity against Trypanosoma brucei 427 bloodstream forms at 10 uM after 72 hrs by CellTiter-Blue fluorescence assay; format: functional; conditions: Trypanosoma brucei, 427, 72 h
In short: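 Single-concentration growth screen of bloodstream-form cultures, run in triplicate. Percent inhibition was calculated against growth of parasites given DMSO vehicle on the same plate, which served as the negative control. EbS at the same concentration was included in each assay as a positive control.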

Trypanosoma brucei [4] = assay: Inhibition of recombinant Trypanosoma brucei His6-tagged HK1 expressed in Escherichia coli M15(pREP) harboring pQE30 at 10 uM using glucose as substrate by spectrophotometric based glucose 6-phosphate dehydrogenase enzyme coupled assay
In short: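 Purified recombinant TbHK1 incubated with the compound at a single fixed screening concentration, after which enzyme activity was scored. Percent inhibition is recorded relative to uninhibited enzyme.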

[5] = Inhibition of recombinant Trypanosoma brucei HK1 expressed in Escherichia coli or yeast using glucose as substrate by spectrophotometric based glucose 6-phosphate dehydrogenase enzyme coupled assay
Trypanosoma brucei [6] = assay: Antitrypanosomal activity against Trypanosoma brucei bloodstream forms after 72 hrs by CellTiter-Blue fluorescence assay; format: functional
In short: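 Bloodstream-form T. brucei cultures assayed in triplicate, with DMSO vehicle as negative control and a reference ebselen analogue as positive control on each plate. Growth inhibition is calculated against the DMSO controls of the same plate. Compounds giving over 50% inhibition in the single-concentration screen went on to triplicate dose-response curves to derive 50% effective concentrations.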

[7] = Inhibition of recombinant Trypanosoma brucei His6-tagged HK1 expressed in Escherichia coli M15(pREP) harboring pQE30 using glucose as substrate after 2 hrs by spectrophotometric based glucose 6-phosphate dehydrogenase enzyme coupled assay

## O=C(O)Cn1sc2ccccc2c1=O
Trypanosoma brucei [1]
  EC50: 7.2 µM
[2]
  IC50: > 10 µM
Trypanosoma brucei [3]
  inhibition at 10 µM: 77.6%
Trypanosoma brucei [4]
  inhibition: 0.87%

## COC(=O)c1ccc(-n2[se]c3ccccc3c2=O)cc1
Trypanosoma brucei [1]
  EC50: 13 µM
[2]
  IC50: 3.16 µM
Trypanosoma brucei [3]
  inhibition at 10 µM: 38.6%
Trypanosoma brucei [4]
  inhibition: 79%

## COC(=O)Cn1[se]c2ccccc2c1=O
Trypanosoma brucei [1]
  EC50: > 10 µM
[2]
  IC50: > 10 µM
Trypanosoma brucei [3]
  inhibition at 10 µM: 0%
Trypanosoma brucei [4]
  inhibition: 0%

## O=C(O)c1ccc(-n2sc3ccccc3c2=O)cc1
Trypanosoma brucei [1]
  EC50: > 10 µM
[2]
  IC50: > 10 µM
Trypanosoma brucei [3]
  inhibition at 10 µM: 0%
Trypanosoma brucei [4]
  inhibition: 0%

## CC(C)C[C@@H](NC(=O)[C@@H](CCCCN)NC(=O)[C@@H](C)NC(=O)CNC(=O)CNC(=O)c1cccc2c(=O)n(-c3ccccc3)[se]c12)C(=O)O
Trypanosoma brucei [1]
  EC50: > 10 µM
[2]
  IC50: > 10 µM
Trypanosoma brucei [3]
  inhibition at 10 µM: 0%
Trypanosoma brucei [4]
  inhibition: 0%

## COC(=O)Cn1sc2ccccc2c1=O
Trypanosoma brucei [1]
  EC50: 0.28 µM
[2]
  IC50: > 10 µM
Trypanosoma brucei [3]
  inhibition at 10 µM: 98.3%
Trypanosoma brucei [4]
  inhibition: 12.8%

## O=C(O)c1nn(Cc2ccc(Cl)cc2Cl)c2ccccc12 [LONIDAMINE]
[5]
  IC50: 850 µM

## CC(C)C[C@H](NC(=O)[C@H](CCCCN)NC(=O)[C@H](C)NC(=O)CCOCCOCCNC(=O)c1ccc(-n2sc3ccccc3c2=O)cc1)C(=O)O
Trypanosoma brucei [1]
  EC50: > 10 µM
[2]
  IC50: > 10 µM
Trypanosoma brucei [3]
  inhibition at 10 µM: 35.4%
Trypanosoma brucei [4]
  inhibition: 0%

## O=C(O)Cn1[se]c2ccccc2c1=O
Trypanosoma brucei [1]
  EC50: > 10 µM
[2]
  IC50: > 10 µM
Trypanosoma brucei [3]
  inhibition at 10 µM: 0%
Trypanosoma brucei [4]
  inhibition: 0%

## CC(C)C[C@@H](NC(=O)[C@@H](CCCCN)NC(=O)[C@@H](C)NC(=O)CNC(=O)CNC(=O)Cn1sc2ccccc2c1=O)C(=O)O
Trypanosoma brucei [1]
  EC50: > 10 µM
[2]
  IC50: > 10 µM
Trypanosoma brucei [3]
  inhibition at 10 µM: 28%
Trypanosoma brucei [4]
  inhibition: 3.7%

## COC(=O)c1cccc2c(=O)n(-c3ccccc3)sc12
Trypanosoma brucei [1]
  EC50: 10 µM
[2]
  IC50: > 10 µM
Trypanosoma brucei [3]
  inhibition at 10 µM: 52.5%
Trypanosoma brucei [4]
  inhibition: 18%

## CC(C)C[C@@H](NC(=O)[C@@H](CCCCN)NC(=O)[C@@H](C)NC(=O)CNC(=O)CNC(=O)c1cccc(-n2sc3ccccc3c2=O)c1)C(=O)O
Trypanosoma brucei [1]
  EC50: > 10 µM
[2]
  IC50: > 10 µM
Trypanosoma brucei [3]
  inhibition at 10 µM: 0%
Trypanosoma brucei [4]
  inhibition: 0%

## COC(=O)c1ccc(-n2sc3ccccc3c2=O)cc1
Trypanosoma brucei [1]
  EC50: 3.8 µM
[2]
  IC50: > 10 µM
Trypanosoma brucei [3]
  inhibition at 10 µM: 66.5%
Trypanosoma brucei [4]
  inhibition: 22.8%

## COC(=O)c1cccc2c(=O)n(-c3ccccc3)[se]c12
Trypanosoma brucei [1]
  EC50: 10 µM
[2]
  IC50: > 10 µM
Trypanosoma brucei [3]
  inhibition at 10 µM: 55.6%
Trypanosoma brucei [4]
  inhibition: 2.7%

## O=C(O)c1cccc(-n2sc3ccccc3c2=O)c1
Trypanosoma brucei [1]
  EC50: > 10 µM
[2]
  IC50: > 10 µM
Trypanosoma brucei [3]
  inhibition at 10 µM: 15.8%
Trypanosoma brucei [4]
  inhibition: 0%

## O=C(O)c1cccc2c(=O)n(-c3ccccc3)sc12
Trypanosoma brucei [1]
  EC50: > 10 µM
[2]
  IC50: > 10 µM
Trypanosoma brucei [3]
  inhibition at 10 µM: 10.9%
Trypanosoma brucei [4]
  inhibition: 0%

## CC(C)C[C@@H](NC(=O)[C@@H](CCCCN)NC(=O)[C@@H](C)NC(=O)CNC(=O)CNC(=O)c1cccc(-n2[se]c3ccccc3c2=O)c1)C(=O)O
Trypanosoma brucei [1]
  EC50: > 10 µM
[2]
  IC50: > 10 µM
Trypanosoma brucei [3]
  inhibition at 10 µM: 28.4%
Trypanosoma brucei [4]
  inhibition: 0%

## CC(C)C[C@@H](NC(=O)[C@@H](CCCCN)NC(=O)[C@@H](C)NC(=O)CNC(=O)CNC(=O)c1ccc(-n2sc3ccccc3c2=O)cc1)C(=O)O
Trypanosoma brucei [1]
  EC50: > 10 µM
[2]
  IC50: > 10 µM
Trypanosoma brucei [3]
  inhibition at 10 µM: 26.4%
Trypanosoma brucei [4]
  inhibition: 10.4%

## O=C(O)c1cccc(-n2[se]c3ccccc3c2=O)c1
Trypanosoma brucei [1]
  EC50: > 10 µM
[2]
  IC50: > 10 µM
Trypanosoma brucei [3]
  inhibition at 10 µM: 0%
Trypanosoma brucei [4]
  inhibition: 18.5%

## COC(=O)c1cccc(-n2sc3ccccc3c2=O)c1
Trypanosoma brucei [1]
  EC50: > 10 µM
[2]
  IC50: > 10 µM
Trypanosoma brucei [3]
  inhibition at 10 µM: 8.8%
Trypanosoma brucei [4]
  inhibition: 1.7%

## O=C(O)c1cccc2c(=O)n(-c3ccccc3)[se]c12
Trypanosoma brucei [1]
  EC50: > 10 µM
[2]
  IC50: > 10 µM
Trypanosoma brucei [3]
  inhibition at 10 µM: 0%
Trypanosoma brucei [4]
  inhibition: 0%

## CC(C)C[C@@H](NC(=O)[C@@H](CCCCN)NC(=O)[C@@H](C)NC(=O)CNC(=O)CNC(=O)Cn1[se]c2ccccc2c1=O)C(=O)O
Trypanosoma brucei [1]
  EC50: > 10 µM
[2]
  IC50: > 10 µM
Trypanosoma brucei [3]
  inhibition at 10 µM: 34.4%
Trypanosoma brucei [4]
  inhibition: 1.7%

## CC(C)C[C@@H](NC(=O)[C@@H](CCCCN)NC(=O)[C@@H](C)NC(=O)CNC(=O)CNC(=O)c1cccc2c(=O)n(-c3ccccc3)sc12)C(=O)O
Trypanosoma brucei [1]
  EC50: > 10 µM
[2]
  IC50: > 10 µM
Trypanosoma brucei [3]
  inhibition at 10 µM: 0%
Trypanosoma brucei [4]
  inhibition: 0%

## COC(=O)c1cccc(-n2[se]c3ccccc3c2=O)c1
Trypanosoma brucei [1]
  EC50: > 10 µM
[2]
  IC50: > 10 µM
Trypanosoma brucei [3]
  inhibition at 10 µM: 18%
Trypanosoma brucei [4]
  inhibition: 0%

## O=C(O)c1ccc(-n2[se]c3ccccc3c2=O)cc1
Trypanosoma brucei [1]
  EC50: > 10 µM
[2]
  IC50: > 10 µM
Trypanosoma brucei [3]
  inhibition at 10 µM: 12%
Trypanosoma brucei [4]
  inhibition: 17.2%

## CC(C)C[C@H](NC(=O)[C@H](CCCCN)NC(=O)[C@H](C)NC(=O)CCOCCOCCNC(=O)c1ccc(-n2[se]c3ccccc3c2=O)cc1)C(=O)O
Trypanosoma brucei [1]
  EC50: > 10 µM
[2]
  IC50: > 10 µM
Trypanosoma brucei [3]
  inhibition at 10 µM: 25%
Trypanosoma brucei [4]
  inhibition: 0%

## O=c1c2ccccc2[se]n1-c1ccccc1 [EBSELEN]
Trypanosoma brucei [6]
  EC50: 2.9 µM
[7]
  IC50: 0.05 µM

## CC(C)C[C@@H](NC(=O)[C@@H](CCCCN)NC(=O)[C@@H](C)NC(=O)CNC(=O)CNC(=O)c1ccc(-n2[se]c3ccccc3c2=O)cc1)C(=O)O
Trypanosoma brucei [1]
  EC50: > 10 µM
[2]
  IC50: > 10 µM
Trypanosoma brucei [3]
  inhibition at 10 µM: 44.1%
Trypanosoma brucei [4]
  inhibition: 0%

## O=c1c2ccccc2sn1-c1ccccc1
Trypanosoma brucei [6]
  EC50: 0.03 µM
[7]
  IC50: 2 µM
